Data set [1] has as its system H4. Kind of data set: Cytotoxicity against human H4 cells expressing wild type betaAPP695 at 10 uM after 24 hrs by methylene blue staining. Format: cell-based. The note with it: h4, 24 h. A digest of the protocol: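 Primary screen in H4βAPP695wt cells: drugs are delivered by the hanging drop method at an estimated 10-25 μM, and conditioned medium is collected at 24 h. Cytotoxicity is assessed by methylene blue staining of cells in the wells, with each compound run in a single well and hits rescreened in duplicate.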

Data set [2] relates to H4. Kind of data set: Induction of alpha-secretase-mediated reduction in amyloid beta secretion in human H4 cells expressing wild type betaAPP695 at 10 uM after 24 hrs […] relative to control. It is filed as cell-based. Set-up: scale not given: the % may be the effect or the level left. Put shortly:
(§1)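 Serum-starved H4βAPP695wt cells are treated for 24 h with drug in DMSO (0.02% DMSO vehicle control). Total Aβ in conditioned medium is measured by sandwich ELISA with 6E10 capture and 4G8 detection, normalized to lysate protein by BCA. Cytotoxicity is read as total cell protein. Quadruplicate wells in 1-4 independent experiments give the % decrease versus vehicle.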

The test system of data set [3] is H4. Kind of data set: Induction of alpha-secretase-mediated amyloid beta lowering activity in human H4 cells expressing wild type betaAPP695 at 1 uM after 24 hrs by ELISA. It is filed as cell-based. Put shortly:
as §1
For orientation: An ELISA detects its analyte on a solid surface through an enzyme-linked reagent.

Data set [4] has as its system H4. The data set is described as follows: Activation of alpha-secretase in human H4 cells expressing wild type betaAPP695 assessed as increase in sAPPalpha levels at 10 uM after 24 hrs by Western blotting. Format: cell-based. A digest of the protocol: (§2)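 H4βAPP695wt cells are switched to serum-free medium 24 h before treatment, then exposed to drug in DMSO or vehicle for 24 h. Conditioned medium gets protease inhibitors and is cleared, with its volume adjusted to lysate protein; sAPPα is probed with 6E10 and sAPPβ with a specific antibody (1:1000), detected by ECL. Lysates in RIPA (20 μg protein) go on 4-20% Bis-Tris gels. Bands are quantified by densitometry.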
For orientation: Immunoblotting shows a protein as a band on a membrane.

Data set [5] has as its system H4. The data set is described as follows: Activation of alpha-secretase in human H4 cells expressing wild type betaAPP695 assessed as increase in alpha-CTF levels at 10 uM after 24 hrs by Western blotting. Format: cell-based. Put shortly: as §2
The subject of data set [6] is H4. Kind of data set: Activation of alpha-secretase in human H4 cells expressing wild type betaAPP695 assessed as increase in sAPPbeta levels at 10 uM after 24 hrs by Western blotting. Format: cell-based. A digest of the protocol: as §2
Data set [7] deals with H4. The data set is described as follows: Increase in alpha-secretase activity in human H4 cells expressing wild type betaAPP695 at 10 uM after 24 hrs by fluorescence method. Format: cell-based. A digest of the protocol: (§3)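 H4βAPP695wt cells are treated with drug or vehicle for 24 h, washed in cold PBS and lysed on ice for 10 min. 50 μg lysate protein plus reaction buffer and fluorogenic peptide substrate are incubated 2 h at 37 °C in the dark. Fluorescence is read at ex 355/em 510 nm after subtracting the no-lysate blank, N = 6.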

For data set [8], the system named is H4. The data set is described as follows: Increase in alpha-secretase activity in human H4 cell lysate expressing wild type betaAPP695 at 10 uM after 24 hrs by fluorescence method. It is filed as cell-based. Put shortly: as §3
The test system of data set [9] is H4. The data set is described as follows: Induction of alpha-secretase-mediated reduction in amyloid beta secretion in human H4 cells expressing wild type betaAPP695 by […] in presence of PKC-inhibitor bisindolyl-maleimide. It is filed as cell-based. A digest of the protocol:
(§4)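 H4βAPP695wt cells in serum-free medium receive a PKC inhibitor 30 min before a 24 h drug challenge. Secreted Aβ is measured by ELISA and compared with the respective control for each inhibitor, N = 4.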

Data set [10] deals with H4. The data set is described as follows: Induction of alpha-secretase-mediated reduction in amyloid beta secretion in human H4 cells expressing wild type betaAPP695 by […] in presence of PKC-inhibitor calphostin C. Format: cell-based. Put shortly: as §4
In data set [11] the test system is H4. The data set is described as follows: Induction of alpha-secretase-mediated reduction in amyloid beta secretion in human H4 cells expressing wild type betaAPP695 […] in presence of PKC-inhibitor rottlerin. Format: cell-based. A digest of the protocol:
as §4

In data set [12] the test system is H4. The data set is described as follows: Activation of alpha-secretase in human H4 cells expressing wild type betaAPP695 assessed as increase in ratio of active-ADAM9 to pro-ADAM9 level at 10 uM after 24 hrs by Western blotting. It is filed as cell-based. Put shortly:
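H4βAPP695wt cells are held in serum-free medium for 24 h, then given increasing drug concentrations for 24 h. RIPA lysates (20 μg protein) are immunoblotted with antibodies for ADAM9, ADAM10 and ADAM17, and pro and active forms are quantified by densitometry as an active/pro ratio, N = 3 per group.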

The subject of data set [13] is H4. The data set is described as follows: Induction of alpha-secretase-mediated reduction in amyloid beta secretion in human H4 cells expressing wild type betaAPP695 treated with media containing human THLE3 cells incubated with 10 uM compound for 24 hrs […]. Format: cell-based. Set-up: scale not given: the % may be the effect or the level left. The note with it: in the assay text read “20 uM” for “10 uM”.

The test system of data set [14] is H4. Kind of data set: Induction of alpha-secretase-mediated reduction in amyloid beta secretion in human H4 cells expressing wild type betaAPP695 assessed as remaining drug activity treated with media containing human THLE3 cells incubated with 10 uM compound for 24 hrs measured 24 hrs after media treatment […]. It is filed as cell-based.
Data set [15] concerns H4. Kind of data set: Induction of alpha-secretase-mediated reduction in amyloid beta secretion in human H4 cells expressing wild type betaAPP695 placed in lower chamber treated with […] compound placed in upper chamber containing human Caco-2 cells for 4 hrs measured 24 hrs after media treatment […]. Format: cell-based. Set-up: scale not given: the % may be the effect or the level left. Put shortly: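 Caco-2 cells are seeded at 70000 per Transwell insert and grown 21 days to TEER >160 Ω/cm2. Drug at 40 μM with 20 μg/mL lucifer yellow goes in the apical chamber in serum-free medium. After 4 h, basal medium is checked for lucifer yellow and applied to H4βAPP695wt cells for 24 h. Secreted Aβ by ELISA is compared with direct 10 μM drug as % activity passing.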

The subject of data set [16] is H4. Kind of data set: Induction of alpha-secretase-mediated reduction in amyloid beta secretion in human H4 cells expressing wild type betaAPP695 at 30 uM after 24 hrs […] relative to control. Format: cell-based. Also noted: scale not given: the % may be the effect or the level left. A digest of the protocol:
as §1

Data set [17] deals with H4. The data set is described as follows: Cytotoxicity against human H4 cells expressing wild type betaAPP695 assessed as decrease in cell protein at 10 uM after 24 hrs. It is filed as cell-based. Set-up: scale not given: the % may be the effect or the level left. The note with it: h4, 24 h. A digest of the protocol:
as §1

The subject of data set [18] is H4. Kind of data set: Cytotoxicity against human H4 cells expressing wild type betaAPP695 assessed as decrease in cell protein at 30 uM after 24 hrs. It is filed as cell-based. Set-up: scale not given: the % may be the effect or the level left. The note with it: h4, 24 h. Put shortly: as §1
The subject of a further data set is Mus musculus. The data set is described as follows: Reduction in amyloid beta levels in transgenic C57BL/6 mouse brain at 100 mg/kg, iv after 6 hrs. It is filed as functional. Set-up: scale not given: the % may be the effect or the level left. A digest of the protocol: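 Two-month-old female APPswe/PSEN1dE9 C57BL/6 mice (20-25 g) under ketamine/xylazine receive retro-orbital iv injection of 2.5 mg in 150 μL (∼100-125 mg/kg) or vehicle. After 6 h, one hemisphere without cerebellum is homogenized in 5 M guanidine HCl/50 mM Tris pH 8.3. Total Aβ is measured by ELISA and normalized to brain protein by BCA.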

The source made the active and inactive calls. The rule behind the calls is not given here.

Take `O=C(NCCSCc1ccc(Cl)cc1)c1ccc(Cl)cc1Cl`: the values for the Activity result in the data set on H4 [1] and in the data set on H4 [2] were “Non-toxic” and 5.3%, respectively.
Regarding `O=C(NCCSCc1cccc(Cl)c1)c1c(Cl)cccc1Cl`, the result in the data set with H4 [3], in the data set with H4 [4], in the data set on H4 [5], in the data set on H4 [9], with H4 [10] and in the data set on H4 [11] was Active. The result in the data set on H4 [6] and in the data set with H4 [8] was inactive. Besides, the Activity is 20% in the data set on H4 [7]; 31% in the data set with H4 [12]; 75.3% with H4 [2]; 34.6% with H4 [13]; 50% in the data set on H4 [14]; 26.7% in the data set on H4 [15].
Take `O=C(NCCSCc1ccccc1)c1c(Cl)cccc1Cl`: the Activity is 51.6% in the data set with H4 [2]; 58.6% in the data set with H4 [16]; -1.1% with H4 [17]; -0.7% with H4 [18]; 27% with H4 [13]; 52% in the data set on H4 [14]. Besides, the Activity in the data set with H4 [15] came to 31%.
For the molecule `O=C(NCCSCc1cccc(I)c1)c1c(Cl)cccc1Cl`, the Activity in the data set with H4 [2] stood at 84.4%; in the data set on H4 [16] it was 88.3%; in the data set with H4 [17], 9.2%; with H4 [18], 19%; in the data set on H4 [13] it was 40%; in the data set with H4 [14] it was 47%. Also, the Activity with H4 [15] was determined as 1.1%.
Consider `COc1cccc(CSCCNC(=O)c2c(Cl)cccc2Cl)c1OC`, for which the Activity with H4 [2] is 57.8%; in the data set on H4 [16], 72.8%; in the data set on H4 [17], -0.1%; in the data set with H4 [18], 8.7%; with H4 [13], 1.9%; with H4 [14], 3%. The Activity with H4 [15] came out at 26.5%.
For `O=C(NCCSCc1ccccc1Cl)c1c(Cl)cccc1Cl`, the Activity was 75.6% in the data set with H4 [2]; 80% in the data set on H4 [16]; -0.5% in the data set on H4 [17]; -11% with H4 [18]; 48.8% in the data set with H4 [13]; 65% in the data set on H4 [14]. The Activity in the data set on H4 [15] came out at 31.6%.
As for `COc1cccc(CSCCNC(=O)c2c(Cl)cccc2Cl)c1`, the Activity was 60.6% in the data set on H4 [2]; 73.9% with H4 [16]; 8.4% in the data set on H4 [17]; 13.2% with H4 [18]; 22.2% in the data set with H4 [13]; 37% in the data set on H4 [14]. Moreover, in the data set on H4 [15], the Activity is 17.9%.
For `Cc1cccc(CSCCNC(=O)c2c(Cl)cccc2Cl)c1`, the Activity with H4 [2] was determined as 70.5%; with H4 [16], 85.8%; in the data set on H4 [17] it was 11.7%; in the data set with H4 [18], 16.6%; in the data set with H4 [13] it was 38.3%; with H4 [14], 54%. Besides, the Activity with H4 [15] was 49.9%; in the data set with Mus musculus, 39.6%.
